Experimental data from ChEMBL document CHEMBL1133115, “Synthesis, biological evaluation, and conformational analysis of A-ring diastereomers of 2-methyl-1,25-dihydroxyvitamin D(3) and their 20-epimers: unique activity profiles depending on the stereochemistry of the A-ring and at C-20” (2000).
Several values for one entry are separate records, joined by “and”; a condition that tells them apart may be missing. Equal values may be shown once.

How the values were obtained:
HL-60 [1] = experiment: Differentiation inducing effect on HL-60 cells; format: functional, Homo sapiens
Procedure, shortened: (§1)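 Line 1 is binding to bovine thymus vitamin D receptor. Lines 3 and 6 are differentiation induction in HL-60 cells.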

Rattus norvegicus [2] = species on record: Rattus norvegicus; experiment: Bone calcium-mobilizing (BCM) activity at 260 pmol/day *7day in vitamin D deficient rats on a low-calcium diet ([…]); format: functional
Procedure, shortened: (§2)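 Vitamin D-deficient rats on a low-calcium diet were given the analogue intraperitoneally once daily for 7 consecutive days during the last week, in propylene glycol/ethanol (95:5). Controls received vehicle only. Serum calcium (mg/100 mL) was measured 24 h after the last dose, with 5-6 rats/group. Results are mean ± SEM, compared with control by Student's t-test.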

Rattus norvegicus [3] = species on record: Rattus norvegicus; experiment: Bone calcium-mobilizing (BCM) activity at 500 pmol/day/7days in vitamin D deficient rats on a low calcium diet (0.02% Ca); format: functional; procedure, shortened: as §2
Rattus norvegicus [4] = species on record: Rattus norvegicus; experiment: evaluated for increasing effect of serum calcium level in normal rats(Ca); format: functional
Procedure, shortened: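 Normal male Sprague-Dawley rats were used to measure elevation of serum calcium level. Potency is expressed relative to 1α,25-dihydroxyvitamin D3, which is set at 100.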

[5] = biological target: T1, Vitamin D3 receptor (Bos taurus) (UniProt Q28037); experiment: Binding affinity for bovine thymus vitamin D3 receptor; procedure, shortened: as §1
T1 sequence (whole entry): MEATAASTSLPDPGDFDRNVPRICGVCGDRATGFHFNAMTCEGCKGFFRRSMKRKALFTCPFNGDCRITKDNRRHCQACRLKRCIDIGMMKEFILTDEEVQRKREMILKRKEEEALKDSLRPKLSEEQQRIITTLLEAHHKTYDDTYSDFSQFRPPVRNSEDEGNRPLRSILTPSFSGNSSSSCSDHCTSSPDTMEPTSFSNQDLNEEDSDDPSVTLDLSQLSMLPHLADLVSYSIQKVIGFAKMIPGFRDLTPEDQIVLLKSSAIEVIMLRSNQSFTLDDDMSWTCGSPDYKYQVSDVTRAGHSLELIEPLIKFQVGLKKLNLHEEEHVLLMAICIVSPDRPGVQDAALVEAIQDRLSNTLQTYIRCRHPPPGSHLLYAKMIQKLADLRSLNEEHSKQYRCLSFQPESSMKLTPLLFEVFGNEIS

Rattus norvegicus [6] = species on record: Rattus norvegicus; experiment: Bone Calcium-Mobilizing (BCM) activity (260 pmol/day/7 days) in Vitamin D-Deficient Rats on a Low-Calcium Diet (0.02% Ca diet); format: functional; procedure, shortened: as §2
Rattus norvegicus [7] = species on record: Rattus norvegicus; experiment: Bone Calcium-Mobilizing (BCM) activity (260 pmol/day/7 days) in Vitamin D-Deficient Rats on a Low-Calcium Diet; format: functional; procedure, shortened: as §2
[8] = system: Vitamin D-binding protein (Bos taurus); experiment: Binding affinity for calf serum vitamin D-binding protein
HL-60 [9] = experiment: evaluated for differentiation inducing effect on HL-60 cells, relative potency with respect to 1-alpha, 25-Dihydroxyvitamin D3; format: functional, Homo sapiens; procedure, shortened: as §1

In the case of `C=C1/C(=C\C=C2/CCC[C@]3(C)[C@@H]([C@@H](C)CCCC(C)(C)O)CC[C@@H]23)C[C@H](O)[C@@H](C)[C@@H]1O` (stereo in doubt; form 1) [listing 1 of 2 here], the Relative potency (HL-60 [1]) is reported as 6, the “BCM serum Ca” value (Rattus norvegicus [2]) is reported as 4.4 mg 100ml-1 and the “BCM serum Ca” value (Rattus norvegicus [3]) is reported as 4.3 mg 100ml-1.
`C=C1/C(=C\C=C2/CCC[C@]3(C)[C@@H]([C@H](C)CCCC(C)(C)O)CC[C@@H]23)C[C@@H](O)[C@H](C)[C@H]1O` (stereo in doubt; form 2) was tested, and the Relative potency (HL-60 [1]) was 1, the “BCM serum Ca” value (Rattus norvegicus [2]) was 4.4 mg 100ml-1 and the “BCM serum Ca” value (Rattus norvegicus [3]) was 4.3 mg 100ml-1.
`C=C1/C(=C\C=C2/CCC[C@]3(C)[C@@H]([C@H](C)CCCC(C)(C)O)CC[C@@H]23)C[C@@H](O)[C@@H](C)[C@@H]1O` (stereo in doubt; form 2) was tested, and the Relative potency (HL-60 [1]) was 10, the “BCM serum Ca” value (Rattus norvegicus [2]) was 4.1 mg 100ml-1 and the “BCM serum Ca” value (Rattus norvegicus [3]) was under 5 mg 100ml-1. It also gave a Relative potency (Rattus norvegicus [4]) of 2.
In the case of `C=C1/C(=C\C=C2/CCC[C@]3(C)[C@@H]([C@H](C)CCCC(C)(C)O)CC[C@@H]23)C[C@H](O)[C@H](C)[C@@H]1O` (stereo in doubt; form 1), the “BCM serum Ca” value (Rattus norvegicus [2]) is reported as 4.2 mg 100ml-1 and the “BCM serum Ca” value (Rattus norvegicus [3]) is reported as 4.1 mg 100ml-1.
In the case of `C=C1/C(=C\C=C2/CCC[C@]3(C)[C@@H]([C@H](C)CCCC(C)(C)O)CC[C@@H]23)C[C@@H](O)C[C@@H]1O` [CALCITRIOL], the Relative potency (HL-60 [1]) is reported as 100, the “BCM serum Ca” value (Rattus norvegicus [2]) is reported as under 5.5 mg 100ml-1 and the Relative potency (Rattus norvegicus [4]) is reported as 100. For the same compound, the Relative potency [5] was 100, the BCM serum Ca (Rattus norvegicus [6]) was 6.8 mg 100ml-1 and the “BCM serum Ca” value (Rattus norvegicus [7]) was <5.5 mg 100ml-1 and <5.4 mg 100ml-1 and <6 mg 100ml-1 and <6.1 mg 100ml-1.
For `C=C1/C(=C\C=C2/CCC[C@]3(C)[C@@H]([C@H](C)CCCC(C)(C)O)CC[C@@H]23)C[C@@H](O)[C@H](C)[C@@H]1O` (stereo in doubt; form 1), the Relative potency (HL-60 [1]) was 200, the “BCM serum Ca” value (Rattus norvegicus [2]) was under 6 mg 100ml-1 and the Relative potency (Rattus norvegicus [4]) was 400.
In the case of `C=C1/C(=C\C=C2/CCC[C@]3(C)[C@@H]([C@H](C)CCCC(C)(C)O)CC[C@@H]23)C[C@H](O)[C@H](C)[C@@H]1O` (stereo in doubt; form 2), the Relative potency (HL-60 [1]) is reported as 730, the “BCM serum Ca” value (Rattus norvegicus [2]) is reported as under 4.6 mg 100ml-1 and the “BCM serum Ca” value (Rattus norvegicus [3]) is reported as 4.6 mg 100ml-1. For the same compound, the Relative potency (Rattus norvegicus [4]) was 144.
In the case of `C=C1/C(=C\C=C2/CCC[C@]3(C)[C@@H]([C@@H](C)CCCC(C)(C)O)CC[C@@H]23)C[C@H](O)[C@@H](C)[C@H]1O` (stereo in doubt; form 2) [listing 1 of 2 here], the Relative potency (HL-60 [1]) is reported as 3, the “BCM serum Ca” value (Rattus norvegicus [2]) is reported as 4.1 mg 100ml-1 and the “BCM serum Ca” value (Rattus norvegicus [3]) is reported as 3.8 mg 100ml-1.
Compound `C=C1/C(=C\C=C2/CCC[C@]3(C)[C@@H]([C@@H](C)CCCC(C)(C)O)CC[C@@H]23)C[C@H](O)[C@@H](C)[C@H]1O` (stereo in doubt; form 1) [listing 1 of 2 here] has a Relative potency [8] of under 0.3 and a Relative potency [5] of 7.
For `C=C1/C(=C\C=C2/CCC[C@]3(C)[C@@H]([C@H](C)CCCC(C)(C)O)CC[C@@H]23)C[C@H](O)[C@H](C)[C@H]1O` (stereo in doubt; form 2), the Relative potency (HL-60 [1]) was 0.5, the “BCM serum Ca” value (Rattus norvegicus [2]) was 3.9 mg 100ml-1 and the “BCM serum Ca” value (Rattus norvegicus [3]) was 3.9 mg 100ml-1.
With `C=C1/C(=C\C=C2/CCC[C@]3(C)[C@@H]([C@@H](C)CCCC(C)(C)O)CC[C@@H]23)C[C@H](O)[C@@H](C)[C@@H]1O` (stereo in doubt; form 2) [listing 1 of 2 here] the Relative potency [8] was 21 and the Relative potency [5] was 0.3.
With `C=C1/C(=C\C=C2/CCC[C@]3(C)[C@@H]([C@H](C)CCCC(C)(C)O)CC[C@@H]23)C[C@@H](O)[C@@H](C)[C@H]1O` (stereo in doubt; form 1) the Relative potency (HL-60 [9]) was 1, the “BCM serum Ca” value (Rattus norvegicus [2]) was 4.9 mg 100ml-1 and the “BCM serum Ca” value (Rattus norvegicus [3]) was 5 mg 100ml-1.
In the case of `C=C1/C(=C\C=C2/CCC[C@]3(C)[C@@H]([C@H](C)CCCC(C)(C)O)CC[C@@H]23)C[C@@H](O)[C@@H](C)[C@H]1O` (stereo in doubt; form 2), the Relative potency (HL-60 [1]) is reported as 1.5, the “BCM serum Ca” value (Rattus norvegicus [2]) is reported as under 5 mg 100ml-1 and the “BCM serum Ca” value (Rattus norvegicus [3]) is reported as under 4.9 mg 100ml-1.
For `C=C1/C(=C\C=C2/CCC[C@]3(C)[C@@H]([C@H](C)CCCC(C)(C)O)CC[C@@H]23)C[C@@H](O)[C@H](C)[C@H]1O` (stereo in doubt; form 1), the Relative potency (HL-60 [1]) was 3, the “BCM serum Ca” value (Rattus norvegicus [2]) was 4.8 mg 100ml-1 and the “BCM serum Ca” value (Rattus norvegicus [3]) was 4.7 mg 100ml-1.
For `C=C1/C(=C\C=C2/CCC[C@]3(C)[C@@H]([C@@H](C)CCCC(C)(C)O)CC[C@@H]23)C[C@H](O)[C@@H](C)[C@H]1O` (stereo in doubt; form 1) [listing 2 of 2 here], the Relative potency (HL-60 [1]) was 190, the “BCM serum Ca” value (Rattus norvegicus [2]) was 4.4 mg 100ml-1 and the “BCM serum Ca” value (Rattus norvegicus [3]) was 4.4 mg 100ml-1. The Relative potency (Rattus norvegicus [4]) was 19.
In the case of `C=C1/C(=C\C=C2/CCC[C@]3(C)[C@@H]([C@@H](C)CCCC(C)(C)O)CC[C@@H]23)C[C@H](O)[C@@H](C)[C@@H]1O` (stereo in doubt; form 2) [listing 2 of 2 here], the Relative potency (HL-60 [1]) is reported as 1.5, the “BCM serum Ca” value (Rattus norvegicus [2]) is reported as under 5.2 mg 100ml-1 and the “BCM serum Ca” value (Rattus norvegicus [3]) is reported as under 5.4 mg 100ml-1.
`C=C1/C(=C\C=C2/CCC[C@]3(C)[C@@H]([C@@H](C)CCCC(C)(C)O)CC[C@@H]23)C[C@H](O)[C@@H](C)[C@@H]1O` (stereo in doubt; form 1) [listing 2 of 2 here] gave a Relative potency [8] of under 0.3 and a Relative potency [5] of under 0.1.
In the case of `C=C1/C(=C\C=C2/CCC[C@]3(C)[C@@H]([C@@H](C)CCCC(C)(C)O)CC[C@@H]23)C[C@H](O)[C@@H](C)[C@H]1O` (stereo in doubt; form 2) [listing 2 of 2 here], the Relative potency [8] is reported as 1300 and the Relative potency [5] is reported as 0.8.
`C=C1/C(=C\C=C2/CCC[C@]3(C)[C@@H]([C@H](C)CCCC(C)(C)O)CC[C@@H]23)C[C@H](O)[C@H](C)[C@H]1O` (stereo in doubt; form 1) was tested, and the Relative potency (HL-60 [1]) was 1, the “BCM serum Ca” value (Rattus norvegicus [2]) was 4.3 mg 100ml-1 and the “BCM serum Ca” value (Rattus norvegicus [3]) was 4.4 mg 100ml-1.
With `C=C1/C(=C\C=C2/CCC[C@]3(C)[C@@H]([C@H](C)CCCC(C)(C)O)CC[C@@H]23)C[C@@H](O)[C@@H](C)[C@@H]1O` (stereo in doubt; form 1) the Relative potency (HL-60 [1]) was 2600, the “BCM serum Ca” value (Rattus norvegicus [2]) was 4.6 mg 100ml-1 and the “BCM serum Ca” value (Rattus norvegicus [3]) was 4.4 mg 100ml-1. The Relative potency (Rattus norvegicus [4]) was 115.
`C=C1/C(=C\C=C2/CCC[C@]3(C)[C@@H]([C@H](C)CCCC(C)(C)O)CC[C@@H]23)C[C@@H](O)[C@H](C)[C@@H]1O` (stereo in doubt; form 2) was tested, and the Relative potency (HL-60 [1]) was 59000, the “BCM serum Ca” value (Rattus norvegicus [2]) was under 5.8 mg 100ml-1 and the “BCM serum Ca” value (Rattus norvegicus [3]) was under 7.8 mg 100ml-1. The Relative potency (Rattus norvegicus [4]) was 655.
